Publication PMC6089849 (Acta Pharmaceutica Sinica. B, 2018)
“And” between values parts separate entries of the source, which are not always exact repeats. Identical values can stand only once.

How the values were obtained:
[1] = molecular target: PDE9A2 (Homo sapiens, UniProt O76083); assay: In vitro bioassay for inhibition of PDE9; format: biochemical; settings: for IC50: IC50 against PDE9, mean of three independent determinations
[2] = In vitro cell viability assay; format: cell-based; settings: human, SH-SY5Y cells
Summary of the method: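 SH-SY5Y cells seeded at 5 × 10^3 per well and allowed 24 h before test compound addition at 10, 20, 40, 60, 80 and 100 μmol/L. After 48 h exposure, MTT was added for 4 h at 37 °C. Formazan was dissolved in DMSO, and absorbance was read at 570 nm.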

PDE9A2, sequence (O76083 1-533 isoform O76083-2): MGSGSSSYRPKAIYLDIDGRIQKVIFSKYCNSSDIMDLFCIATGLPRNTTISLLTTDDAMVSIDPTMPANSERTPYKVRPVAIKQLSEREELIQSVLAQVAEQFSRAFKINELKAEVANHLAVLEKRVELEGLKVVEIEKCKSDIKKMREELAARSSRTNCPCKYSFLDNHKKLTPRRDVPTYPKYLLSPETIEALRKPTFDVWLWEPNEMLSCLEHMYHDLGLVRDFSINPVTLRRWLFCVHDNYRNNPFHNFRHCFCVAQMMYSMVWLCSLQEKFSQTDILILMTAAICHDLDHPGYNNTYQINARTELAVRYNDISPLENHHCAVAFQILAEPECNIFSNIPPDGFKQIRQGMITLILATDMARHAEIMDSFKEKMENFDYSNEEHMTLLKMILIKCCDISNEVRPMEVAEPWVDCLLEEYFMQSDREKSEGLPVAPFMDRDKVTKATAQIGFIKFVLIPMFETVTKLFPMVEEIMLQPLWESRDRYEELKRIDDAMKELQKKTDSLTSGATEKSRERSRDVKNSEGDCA

Compound	IC50 [1]	fold more potent than PF-04447943 (PDE9 IC50) ([1]; vs PF-04447943) [fold]	fold increase of IC50 potency compared with compound 5b ([1]; vs compound 5b) [fold]	viability at 48 h, 40 μmol/L [2] [%]	viability at 48 h, 100 μmol/L [2] [%]	inhibition against PDE9A ([1]; at the concentration of 5 mmol/L)
COc1cc(/C=C2\SC(=O)NC2=O)ccc1OCCNc1nc2c(cnn2C2CCCC2)c(=O)[nH]1 [Compound 11d, (Z)-5-(4-(2-((1-Cyclopentyl-4-oxo-4,5-dihydro-1H-pyrazolo[3,4-d]pyrimidin-6-yl)amino)ethoxy)-3-methoxybenzylidene)thiazolidine-2,4-dione]	76 nM					
O=C1NC(=O)/C(=C/c2ccc(OCCNc3nc4c(cnn4C4CCCC4)c(=O)[nH]3)c(F)c2)S1 [Compound 11a, (Z)-5-(4-(2-((1-Cyclopentyl-4-oxo-4,5-dihydro-1H-pyrazolo[3,4-d]pyrimidin-6-yl)amino)ethoxy)-3-fluorobenzylidene)thiazolidine-2,4-dione]	< 5 nM	8	20	55	34	
C[C@@H](COc1ccc(CC2SC(=O)NC2=O)cc1)Nc1nc2c(cnn2C2CCCC2)c(=O)[nH]1 (stereo partly drawn) [Compound 15, 5-(4-((S)-2-((1-Cyclopentyl-4-oxo-4,5-dihydro-1H-pyrazolo[3,4-d]pyrimidin-6-yl)amino)propoxy)benzyl)thiazolidine-2,4-dione]	98 nM					
O=C1NC(=O)C(Cc2ccc(OCCNc3nc4c(cnn4C4CCCC4)c(=O)[nH]3)c(F)c2)S1 (centres unmarked) [Compound 14a, 5-(4-(2-((1-Cyclopentyl-4-oxo-4,5-dihydro-1H-pyrazolo[3,4-d]pyrimidin-6-yl)amino)ethoxy)-3-fluorobenzyl)thiazolidine-2,4-dione]	< 5 nM and 3.5 nM			82	52	
COc1cc(CC2SC(=O)NC2=O)cc(F)c1OCCNc1nc2c(cnn2C2CCCC2)c(=O)[nH]1 (centres unmarked) [Compound 14c, 5-(4-(2-((1-Cyclopentyl-4-oxo-4,5-dihydro-1H-pyrazolo[3,4-d]pyrimidin-6-yl)amino)ethoxy)-3-fluoro-5-methoxybenzyl)thiazolidine-2,4-dione]	< 5 nM and 4.2 nM			93	62	
CN(CCOc1ccc(CC2SC(=O)NC2=O)cc1)c1ccccn1 (centres unmarked) [Rosiglitazone, reference compound]						no inhibition
COc1cc(/C=C2\SC(=O)NC2=O)cc(F)c1OCCNc1nc2c(cnn2C2CCCC2)c(=O)[nH]1 [Compound 11c, (Z)-5-(4-(2-((1-Cyclopentyl-4-oxo-4,5-dihydro-1H-pyrazolo[3,4-d]pyrimidin-6-yl)amino)ethoxy)-3-fluoro-5-methoxybenzylidene)thiazolidine-2,4-dione]	< 5 nM and 3.3 nM			84	57	
